In ChEMBL document CHEMBL1131098, “Synthesis and antitumor activity of 4-aminomethylthioxanthenone and 5-aminomethylbenzothiopyranoindazole derivatives” (J Med Chem, 1998):

Columns and labels:
Assay type in all cases: functional
Mus musculus [1] = experiment: In vivo antitumor activity measured in mice against the Colon26/A murine solid tumors.
Mus musculus [2] = experiment: In vivo antitumor activity measured in mice against the Mam16/C murine solid tumors.
Mus musculus [3] = experiment: In vivo antitumor activity measured in mice against the Colon38 murine solid tumors.
Mus musculus [4] = experiment: In vivo antitumor activity measured in mice against the Colon51 murine solid tumors.
Mus musculus [5] = species: Mus musculus; experiment: The long term cures (LTC) value is the number of mice in a group with no palpable tumor.
Procedure, shortened: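 Panc03-bearing BDF1 mice (bilateral sc fragments) dosed iv at the maximum tolerated dose from day 3. Long-term cure is a mouse with no palpable tumor after at least 86 days, reported as cured mice over total mice per treatment group.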

Mus musculus [6] = experiment: In vivo antitumor activity measured in mice against the Panc 02 murine solid tumors.
Mus musculus [7] = species: Mus musculus; experiment: compound was tested for murine tumor growth inhibition,T/C value ([…]/control) in mice.
Procedure, shortened: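 BDF1 mice implanted bilaterally sc with 30–60-mg Panc03 fragments on day 0. Dosing iv at the maximum tolerated dose (LD10 or less), starting 3 days after implantation. Tumor growth inhibition expressed as %T/C; %T/C > 42 counted as not active.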

COc1cccc2c1C(=O)c1c(O)c3c(c(O)c1C2=O)C[C@@](O)(C(=O)CO)C[C@@H]3O[C@H]1C[C@H](N)[C@H](O)[C@H](C)O1 [DOXORUBICIN]
T/C (Mus musculus [1]): 7% | T/C (Mus musculus [2]): 0% | T/C (Mus musculus [3]): 0% | T/C (Mus musculus [4]): 21% | LTC (Mus musculus [5]): 0.2 | T/C (Mus musculus [6]): 35%

CCN(CC)CCNc1ccc(CN2C(=O)c3ccccc3C2=O)c2sc3ccccc3c(=O)c12
T/C (Mus musculus [7]): 38%
